In data set [1] the target is Kallikrein-4 (Homo sapiens, UniProt Q9Y5K2). The experiment in a line: Inhibition of KLK4 (unknown origin) expressed in sf9 cells using Ac-FVQR-pNA as substrate preincubated for 30 mins followed by substrate addition and measured for 7 mins by spectrophotometric method.
A short description of data set [2]: Drug uptake in human HeLa cells at 4 uM using Alexa Fluor 488 conjugated test compound after 1 hr by trypan blue dye based flow cytometry relative to HIV-Tat. The data set is classed as ADME, cell-based. The essentials:
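HeLa cells given Alexa Fluor 488-conjugated peptides (4 μM). Mean fluorescence measured by flow cytometry before and after trypan blue quenching of extracellular signal. Values normalized to the HIV-TAT positive control (post-trypan blue). Three independent experiments, SD; one-way ANOVA with Tukey's post hoc test.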
(A flow cytometer gives signals particle by particle.)

Data set [3] concerns HeLa. The experiment in a line: Cytotoxicity against human HeLa cells up to 64 uM after 2 hrs by resazurin dye based assay. The class given is cell-based. In a few lines:
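HeLa cells exposed to peptides for 2 h, concentrations up to 64 μM. Resazurin then added for 18 h at 37 °C. Resorufin absorbance read at 540 and 620 nm, and viability % expressed as the A620/A540 ratio. Three independent experiments, standard deviation.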
(Alamar Blue is a resazurin reagent that responds to reducing activity.)

Positions of bridges follow the written chain, without caps; N, C: chain ends. Residues, ends and D or L forms follow the SMILES beside them.

Kallikrein-4, sequence (Q9Y5K2 whole entry): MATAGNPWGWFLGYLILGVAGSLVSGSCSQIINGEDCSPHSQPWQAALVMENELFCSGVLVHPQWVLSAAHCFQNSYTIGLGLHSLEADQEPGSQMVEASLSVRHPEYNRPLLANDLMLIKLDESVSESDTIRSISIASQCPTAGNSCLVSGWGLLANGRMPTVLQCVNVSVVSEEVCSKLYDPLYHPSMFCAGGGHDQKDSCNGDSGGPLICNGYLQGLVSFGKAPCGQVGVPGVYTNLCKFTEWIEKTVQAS

As to `CC[C@H](C)[C@@H]1NC(=O)[C@@H]2CSSC[C@@H]3NC(=O)[C@H](Cc4ccccc4)NC(=O)CNC(=O)CNC(=O)[C@H](CC(=O)O)NC(=O)[C@H](CO)NC(=O)CNC(=O)[C@H](CO)NC(=O)CNC(=O)[C@@H]4CSSC[C@H](NC(=O)[C@H](CC(=O)O)NC(=O)[C@H](CO)NC(=O)[C@H](CC(=O)O)NC(=O)[C@H](CCCNC(=N)N)NC(=O)[C@H](CCCNC(=N)N)NC(=O)[C@H](CSSC[C@H](NC1=O)C(=O)N[C@@H](CCCNC(=N)N)C(=O)NCC(=O)N[C@@H](CC(N)=O)C(=O)NCC(=O)N[C@@H](Cc1ccc(O)cc1)C(=O)N4)NC(=O)[C@H](CCCCN)NC(=O)[C@H](CCCCN)NC(=O)[C@H](CC(C)C)NC(=O)[C@H]([C@@H](C)CC)NC(=O)[C@H](CCCCN)NC(=O)[C@@H]1CCCN1C3=O)C(=O)N1CCC[C@H]1C(=O)NCC(=O)N[C@@H](C)C(=O)N2`, the Ki (usually a dissociation constant, usually derived from enzyme kinetics or from competition with a known ligand) in data set [1] turned out to be 1.3 nM.

The compound `CC[C@H](C)[C@@H]1NC(=O)[C@@H]2CSSC[C@@H]3NC(=O)[C@H](C(C)C)NC(=O)CNC(=O)CNC(=O)[C@H](CC(=O)O)NC(=O)[C@H](CO)NC(=O)CNC(=O)[C@H](CO)NC(=O)CNC(=O)[C@@H]4CSSC[C@H](NC(=O)[C@H](CC(=O)O)NC(=O)[C@H](CO)NC(=O)[C@H](CC(=O)O)NC(=O)[C@H](CCCNC(=N)N)NC(=O)[C@H](CCCNC(=N)N)NC(=O)[C@H](CSSC[C@H](NC1=O)C(=O)N[C@@H](CCCNC(=N)N)C(=O)NCC(=O)N[C@@H](CC(N)=O)C(=O)NCC(=O)N[C@@H](Cc1ccc(O)cc1)C(=O)N4)NC(=O)[C@H](CCCCN)NC(=O)[C@H](CCCCN)NC(=O)[C@H](CC(C)C)NC(=O)[C@H]([C@@H](C)CC)NC(=O)[C@H](CCCCN)NC(=O)[C@H](CCC(N)=O)NC3=O)C(=O)N1CCC[C@H]1C(=O)NCC(=O)N[C@@H](C)C(=O)N2` came in with a Ki in data set [1] of 0.13 nM.

Turning to `CC[C@H](C)[C@@H]1NC(=O)[C@@H]2CSSC[C@@H]3NC(=O)[C@H](C(C)C)NC(=O)CNC(=O)CNC(=O)[C@H](CC(=O)O)NC(=O)[C@H](CO)NC(=O)CNC(=O)[C@H](CO)NC(=O)CNC(=O)[C@@H]4CSSC[C@H](NC(=O)[C@H](CC(=O)O)NC(=O)[C@H](CO)NC(=O)[C@H](CC(=O)O)NC(=O)[C@H](CCCNC(=N)N)NC(=O)[C@H](CCCNC(=N)N)NC(=O)[C@H](CSSC[C@H](NC1=O)C(=O)N[C@@H](CCCNC(=N)N)C(=O)NCC(=O)N[C@@H](CC(N)=O)C(=O)NCC(=O)N[C@@H](Cc1ccc(O)cc1)C(=O)N4)NC(=O)[C@H](CCCCN)NC(=O)[C@H](CCCCN)NC(=O)[C@H](CC(C)C)NC(=O)[C@H]([C@@H](C)CC)NC(=O)[C@H](CCCNC(=N)N)NC(=O)[C@@H]1CCCN1C3=O)C(=O)N1CCC[C@H]1C(=O)NCC(=O)N[C@@H](C)C(=O)N2`, the Ki in data set [1] came to 0.3 nM. The Drug uptake result in data set [2] is reported as “Not Active”.

In the case of `CC[C@H](C)[C@@H]1NC(=O)[C@@H]2CSSC[C@@H]3NC(=O)[C@H](C(C)C)NC(=O)CNC(=O)CNC(=O)[C@H](CC(=O)O)NC(=O)[C@H](CO)NC(=O)CNC(=O)[C@H](CO)NC(=O)CNC(=O)[C@@H]4CSSC[C@H](NC(=O)[C@H](CC(=O)O)NC(=O)[C@H](CO)NC(=O)[C@H](CC(=O)O)NC(=O)[C@H](CCC(N)=O)NC(=O)[C@H](CCC(N)=O)NC(=O)[C@H](CSSC[C@H](NC1=O)C(=O)N[C@@H](CCCCN)C(=O)NCC(=O)N[C@@H](CC(N)=O)C(=O)NCC(=O)N[C@@H](Cc1ccc(O)cc1)C(=O)N4)NC(=O)[C@H](CCC(N)=O)NC(=O)[C@H](CCC(N)=O)NC(=O)[C@H](CC(C)C)NC(=O)[C@H]([C@@H](C)CC)NC(=O)[C@H](CCCNC(=N)N)NC(=O)[C@@H]1CCCN1C3=O)C(=O)N1CCC[C@H]1C(=O)NCC(=O)N[C@@H](C)C(=O)N2` (cyclo(ACICKGNGYCGSGSDGGVCPRILQQCQQDSDCPG); disulfide 2-19, 4-26, 10-32), the Activity result in data set [3] is given as “Non-Toxic”. Moreover, the Ki in data set [1] worked out at 1.8 nM. Also, the Drug uptake result in data set [2] was “Not Active”.

Values taken from ChEMBL document CHEMBL4325933, “Potent, Selective, and Cell-Penetrating Inhibitors of Kallikrein-Related Peptidase 4 Based on the Cyclic Peptide MCoTI-II” (ACS Med Chem Lett, 2018).
